ChEMBL document CHEMBL3244069, “Synthesis and biological activities of arginine-vasopressin analogues designed from a conformation-activity approach” (1979)
Active and inactive are the calls of the source. No cut-off for these calls is given here. Bridge positions count the residues as written; N and C are the ends. Square brackets hold non-standard residues; d marks the D form. Peptide text beside a SMILES is read from it. ΔPro = O=C(O)[C@@H]1C=CCN1; Mpa = O=C(O)CCS

How the values were obtained:
Rattus norvegicus [1] = species on record: Rattus norvegicus; experiment: Induction in uterus contraction in isolated rat uterine horns in vitro
Gallus gallus = experiment: Reduction in vasomotor depression in chicken after single intravenous bolus injection; type: functional
Method in brief: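 Avian vasodepressor assay in conscious chickens (Coon method per U.S. Pharmacopeia, modified by Munsick et al.). Four-point Schild design against the U.S.P. posterior pituitary reference standard; results in units/mg on anhydrous weight.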

Rattus norvegicus [2] = experiment: Antidiuretic effect in Brattleboro rat assessed as maximal depressions of urine flow after single intravenous bolus injection; type: functional
Rattus norvegicus [3] = experiment: Induction in blood pressure in rat after single intravenous bolus injection; type: functional
Method in brief: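 Pressor assay in anesthetized male rats following the U.S. Pharmacopeia procedure. Specific activity obtained by the Schild four-point design against the U.S.P. posterior pituitary reference standard; results in units/mg on anhydrous peptide weight.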

Rattus norvegicus [4] = experiment: Reduction in urine flow in Sprague-Dawley rat at 1.6 x 10^-11 mol, single intravenous bolus injection; type: functional, organism-based; settings: in the assay text read “1.6 x 10^-12 mol” for “1.6 x 10^-11 mol”
Method in brief: (§1)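 Renal clearance in six male Sprague-Dawley rats, 250–275 g, under Inactin (10 mg/100 g ip), hydrated to 8% body weight with 2% ethanol/0.5% glucose. Infusion of 3% inulin, 1% mannitol, 0.6% NaCl, 2% alcohol at about 10 mL/h; 60 min equilibration; body temperature 37 °C. Urine volume determined gravimetrically, GFR from inulin (anthrone method), Na/K by flame photometry.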

Rattus norvegicus [5] = experiment: Induction in blood pressure in rat at 1.6 x 10^-12 mol, single intravenous bolus injection; type: functional, organism-based
Method in brief: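 Hydrated, Inactin-anesthetized male Sprague-Dawley rats with carotid artery cannulated; arterial pressure recorded on a physiograph after a single intravenous bolus of 1.6×10^-12 mol (21 microunits).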

Rattus norvegicus [6] = experiment: Decrease in glomerular filtration rate in Sprague-Dawley rat at 1.6 x 10^-11 mol, single intravenous bolus injection; type: functional, organism-based; settings: in the assay text read “1.6 x 10^-12 mol” for “1.6 x 10^-11 mol”
Method in brief: as §1

Rattus norvegicus [7] = experiment: Reduction in fractional excretion of sodium in Sprague-Dawley rat at 1.6 x 10^-11 mol, single intravenous bolus injection; type: functional, organism-based; settings: in the assay text read “1.6 x 10^-12 mol” for “1.6 x 10^-11 mol”
Method in brief: as §1

Rattus norvegicus [8] = experiment: Increase in urine osmolality in Sprague-Dawley rat measured per liter at 1.6 x 10^-12 mol, single intravenous bolus injection (reference value: 200 mosm)
Rattus norvegicus [9] = experiment: Reduction in fractional excretion of sodium in Sprague-Dawley rat at 4.2 x 10^-11 mol, single intravenous bolus injection; type: functional, organism-based
Method in brief: (§2)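 Six male Sprague-Dawley rats (250–275 g), Inactin 10 mg/100 g i.p., hydrated to 8% body weight; carotid, jugular and bladder cannulated, 37 °C. Inulin/mannitol/NaCl infusion (300 mosm) ~10 mL/h, 60 min equilibration. Blood pressure from the carotid; urine volume weighed, four postinjection samples; GFR from inulin (anthrone); sodium by flame photometry.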

Rattus norvegicus [10] = experiment: Increase in urine osmolality in Sprague-Dawley rat measured per liter at 4.2 x 10^-11 mol, single intravenous bolus injection (reference value: 200 mosm); type: functional
Rattus norvegicus [11] = experiment: Reduction in urine flow in Sprague-Dawley rat at 4.2 x 10^-11 mol, single intravenous bolus injection; type: functional, organism-based
Method in brief: as §2

Rattus norvegicus [12] = experiment: Induction in blood pressure in rat at 4.2 x 10^-11 mol, single intravenous bolus injection; type: functional, organism-based
Method in brief: as §2

Rattus norvegicus [13] = experiment: Decrease in glomerular filtration rate in Sprague-Dawley rat at 1.6 x 10^-12 mol, single intravenous bolus injection

N=C(N)NCCC[C@H](NC(=O)[C@@H]1C=CCN1C(=O)[C@@H]1CSSCCC(=O)N[C@@H](Cc2ccc(O)cc2)C(=O)N[C@@H](Cc2ccccc2)C(=O)N[C@@H](CCC(N)=O)C(=O)N[C@@H](CC(N)=O)C(=O)N1)C(=O)NCC(N)=O
Activity (Rattus norvegicus [1]): 69 U/mg
Activity (Gallus gallus): 345 U/mg
Activity (Rattus norvegicus [2]): 4134 U/mg
Activity (Rattus norvegicus [3]): 240 U/mg

N=C(N)NCCC[C@H](NC(=O)[C@@H]1CCCN1C(=O)[C@@H]1CSSCCC(=O)N[C@@H](Cc2ccccc2)C(=O)N[C@@H](Cc2ccccc2)C(=O)N[C@@H](CCC(N)=O)C(=O)N[C@@H](CC(N)=O)C(=O)N1)C(=O)NCC(N)=O ([Mpa]FFQNCPRG-NH2; disulfide 1-6)
Activity (Rattus norvegicus [1]): 0.3 U/mg
Activity (Gallus gallus): <1 U/mg
Activity (Rattus norvegicus [2]): 810 U/mg
Activity (Rattus norvegicus [3]): 29 U/mg

N=C(N)NCCC[C@H](NC(=O)[C@@H]1C=CCN1C(=O)[C@@H]1CSSCCC(=O)N[C@@H](Cc2ccccc2)C(=O)N[C@@H](Cc2ccccc2)C(=O)N[C@@H](CCC(N)=O)C(=O)N[C@@H](CC(N)=O)C(=O)N1)C(=O)NCC(N)=O ([Mpa]FFQNC[ΔPro]RG-NH2; disulfide 1-6)
Activity (Rattus norvegicus [1]): 6 U/mg
inhibition (Rattus norvegicus [4]): Active
Activity (Gallus gallus): 2.9 U/mg
Activity (Rattus norvegicus [5]): inactive
inhibition (Rattus norvegicus [6]): Active
inhibition (Rattus norvegicus [7]): Active
Activity (Rattus norvegicus [2]): 13000 U/mg
Activity (Rattus norvegicus [8]): 700 milliosmole

N=C(N)NCCCC(NC(=O)[C@@H]1CCCN1C(=O)[C@@H]1CSSCCC(=O)N[C@@H](Cc2ccc(O)cc2)C(=O)N[C@@H](Cc2ccccc2)C(=O)N[C@@H](CCC(N)=O)C(=O)N[C@@H](CC(N)=O)C(=O)N1)C(=O)NCC(N)=O (single isomer, unassigned) [DESMOPRESSIN]
Activity (Rattus norvegicus [1]): 29 U/mg
Activity (Gallus gallus): 160 U/mg
Activity (Rattus norvegicus [2]): 1400 U/mg
Activity (Rattus norvegicus [3]): 395 U/mg

N=C(N)NCCC[C@H](NC(=O)[C@@H]1CCCN1C(=O)[C@@H]1CSSC[C@H](N)C(=O)N[C@@H](Cc2ccc(O)cc2)C(=O)N[C@@H](Cc2ccccc2)C(=O)N[C@@H](CCC(N)=O)C(=O)N[C@@H](CC(N)=O)C(=O)N1)C(=O)NCC(N)=O [VASOPRESSIN]
inhibition (Rattus norvegicus [9]): Active
Activity (Rattus norvegicus [1]): 12 U/mg
Activity (Rattus norvegicus [10]): 700 milliosmole
inhibition (Rattus norvegicus [11]): Active
Activity (Rattus norvegicus [12]): Active
Activity (Gallus gallus): 100 U/mg
Activity (Rattus norvegicus [2]): 503 U/mg
Activity (Rattus norvegicus [3]): 487 U/mg
inhibition (Rattus norvegicus [13]): Active
